This is a sample that favours compounds with a hit; in the whole collection about 3.7% have one here.
KCNK9 block = human KCNK9 channel inhibition; HEK293 KCNK9, FluxOR thallium flux fluorescence; hits give low values; 310,000 tested, 1.2% active; Q9NPC2; B-score at 10 µM;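 active = ratio B-score over 3 SD below the library mean, with starting fluorescence within 5 SD of its mean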;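 note: negative B-score means less thallium flux so channel inhibition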
hERG protect = hERG (human) protection from proarrhythmic block; CHO-hERG, FluxOR thallium flux, dofetilide IC70 present; activation (rescue from dofetilide block), less the hit threshold, % at 10 µM; AID 1511; 310,000 tested, 0.51% active;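 active = activation above the mean of controls blocked by dofetilide plus 5 SD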;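 note: thallium influx through hERG after potassium depolarization seen as dye fluorescence rise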
KCNK3 inh = human KCNK3 channel inhibition, primary screen | CHO-KCNK3 thallium flux, FluxOR fluorescence; hits give low values | B-score at 10 µM | O14649 | 340,000 tested, 0.84% active | AID 602410;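 active = B-score under library mean minus 4 SD, starting fluorescence ratio at most library mean plus 5 SD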;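 note: more negative B-score means stronger inhibition of thallium flux through KCNK3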
Kir21 inh = blocks the mouse Kir2.1 inward-rectifier potassium channel. B-score at 10 µM. HEK293-Kir2.1, FluxOR thallium flux fluorescence; hits give low values. P35561. 310,000 tested, 0.85% active. AID 1672;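 active = fluorescence ratio B-score at or below minus 3 SD of library scores, with starting-brightness B-score within 2 SD, cut at about -4.2 in these data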;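 note: channel flux triggered by added potassium and thallium sulfate stimulus; B-score of peak minus minimum fluorescence over baseline after thallium stimulus; more negative B-score means stronger Kir2.1 block with less thallium influx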
KCNQ1 pot = potentiates or activates the human KCNQ1 potassium channel; CHO-K1 KCNQ1, thallium flux FluxOR fluorescence; hits give high values; B-score at 10 µM; 310,000 tested, 0.35% active;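 active = fluorescence ratio B-score, a plate-corrected score, at least three library SD, with initial intensity B-score within 5 SD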
Target sequence (P51787 whole entry, looked up): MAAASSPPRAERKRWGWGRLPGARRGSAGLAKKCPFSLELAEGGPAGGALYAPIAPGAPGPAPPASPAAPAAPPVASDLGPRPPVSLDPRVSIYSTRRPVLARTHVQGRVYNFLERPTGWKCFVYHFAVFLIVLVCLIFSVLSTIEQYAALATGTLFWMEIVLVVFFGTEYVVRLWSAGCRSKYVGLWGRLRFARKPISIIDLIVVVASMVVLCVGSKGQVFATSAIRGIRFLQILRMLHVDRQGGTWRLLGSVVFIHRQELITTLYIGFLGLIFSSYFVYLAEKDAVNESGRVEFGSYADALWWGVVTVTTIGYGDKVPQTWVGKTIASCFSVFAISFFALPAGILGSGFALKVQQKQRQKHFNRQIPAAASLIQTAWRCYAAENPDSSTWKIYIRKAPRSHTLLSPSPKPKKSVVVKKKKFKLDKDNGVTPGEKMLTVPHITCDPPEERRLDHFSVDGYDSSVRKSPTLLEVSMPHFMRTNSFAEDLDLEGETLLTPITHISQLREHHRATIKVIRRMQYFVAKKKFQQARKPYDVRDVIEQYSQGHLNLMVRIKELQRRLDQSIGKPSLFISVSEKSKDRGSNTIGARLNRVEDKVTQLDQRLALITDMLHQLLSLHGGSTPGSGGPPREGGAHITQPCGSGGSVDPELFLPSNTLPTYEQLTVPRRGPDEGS
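Test system: CHO-K1 cells stably expressing KCNQ1 / Medium: assay buffer / Also added: depolarizing K+/Tl+ stimulus, K2SO4 and Tl2SO4 each 12.5 mM in 5x stock / Incubation: 90 min dye loading and 20 min compound exposure, both at room temperature / Signal: thallium influx via FluxOR fluorescence, kinetic imaging / Evaluation: B score of baseline-normalized fluorescence ratio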
KCNQ1 inh = human KCNQ1 channel inhibition; B-score at 10 µM; CHO-K1 KCNQ1, FluxOR thallium flux fluorescence; hits give high values; 310,000 tested, 1.3% active;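 active = compounds whose thallium flux B-score, printed positive for inhibition, exceeds three library SD while starting fluorescence stays within three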;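 note: channel opened by potassium depolarization with thallium stimulus after 20 min compound exposure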
KCNK9 inh conf = human KCNK9 inhibitor confirmation; HEK293 KCNK9 cells, FluxOR thallium flux fluorescence; shares compounds with KCNK9 block; 4,900 tested, 43% active; inhibition, % at 10 µM;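 active = thallium signal inhibited by more than 5 SD of the compound-free buffer control wells, on both duplicate plates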;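 note: 0% = assay buffer control wells without compound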
Kir2-1 spec = mouse Kir2.1 off-target activity of KCNK9 modulators; inhibition, % at 10 µM; shares compounds with KCNK9 block; Kir2.1 cells, FluxOR thallium flux fluorescence; 4,900 tested, 4% active;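 active = thallium signal drop more than 5 SD beyond the mean of the no-compound control wells, seen in both duplicate plates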;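 note: signal is fluorescence rise after thallium addition divided by baseline fluorescence; plate controls were assay buffer only for no effect and full block by chlorpromazine control for full effect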
KCNK9 uninduced = second counter-screen for KCNK9 modulators: effect in non-induced cells; non-induced KCNK9-HEK293, FluxOR thallium flux; 4,900 tested, 40% active; shares compounds with KCNK9 block; inhibition, % at 10 µM;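 active = thallium signal drop beyond 5 SD of the untreated control mean, on both duplicate plates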;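 note: plate controls were buffer only IC0 wells for no effect and SID17386958 at its maximal inhibitory level for full effect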
* marks the source's active call; other numbers are inactive results; i = inactive; nt = no result given.

SMILES	KCNK9 block	hERG protect	KCNK3 inh	Kir21 inh	KCNQ1 pot	KCNQ1 inh	KCNK9 inh conf	Kir2-1 spec	KCNK9 uninduced
O=C(Cc1sc(Nc2ccccc2)nc1-c1ccccc1)NCc1ccccc1	-9.16*	-5.5	i	0.01	i	i	62.5%*	i	31.0%*
COc1ccc(N2CCN(C(=O)CC34CC5CC(CC(C5)C3)C4)CC2)c([N+](=O)[O-])c1	-12.3*	-3.7	i	-0.06	i	i	66.5%*	i	i
CCc1ccc(S(=O)(=O)NCCc2csc(-c3ccccc3)n2)s1	-10.3*	-10.3	i	-4.48*	i	i	49.5%*	37.5%*	39.0%*
COc1ccccc1N1N=C(C(=O)c2ccccc2)C2C(=O)N(c3ccc(Br)cc3)C(=O)C21 (centres undefined)	i	-6.7	i	-0.01	i	i	nt	nt	nt
CCOC(=O)c1sc(NC(=O)CSc2n[nH]c(-c3ccccc3)n2)c(C#N)c1C	i	-18.9	i	0.22	i	i	nt	nt	nt
O=C(NCCO)c1c(O)c2cccc3c2n(c1=O)CC3	i	-7.4	i	0.2	i	i	nt	nt	nt
O=C(NCC(c1ccco1)N1CCN(c2ccc(F)cc2)CC1)C1CCCCC1 (centres undefined)	-13.7*	-8.6	i	1.23	i	i	43.5%*	i	38.5%*
COc1ccc(-c2cc(C(=O)N(C)Cc3ccc(F)cc3)c3ccccc3n2)cc1OC	i	-10.7	i	-0.57	i	i	nt	nt	nt
Nn1c(SCC(=O)N2CCCC2=O)nnc1-c1cccs1	i	-4.6	i	0.04	i	i	nt	nt	nt
COc1ccc(OC)c(Nc2nc(-c3sc(NC(=O)CC(C)C)nc3C)cs2)c1	-16.5*	-8.1	i	0.64	i	i	39.5%*	i	31.5%*
Cc1cc(C)cc(SCc2noc(C(=O)NCCC(C)C)c2C(=O)NCCC(C)C)c1	i	-7.4	i	0.06	i	i	i	i	i
COCCN(Cc1cc2cc(C)cc(C)c2nc1Cl)C(=O)Nc1ccccc1	i	-4.9	i	0.04	i	i	nt	nt	nt
O=C1OC(c2ccc(O)cc2)(c2ccccc2O)c2ccccc21 (centres undefined)	nt	nt	i	nt	nt	nt	nt	nt	nt
Cc1ccc(Cl)cc1N(Cc1ccc(C(=O)NCc2cccnc2)cc1)S(=O)(=O)c1ccccc1	-8.35*	-8.0	i	1.24	i	i	i	i	i
CC(C)C(c1nnnn1Cc1ccccc1)N(Cc1ccco1)Cc1cccs1 (centres undefined)	i	-4.4	i	-1.77	i	i	nt	nt	nt
COc1cccc(/C=N/NC(=O)c2csc(-n3nc(C)cc3C(F)(F)F)n2)c1	-14.8*	-3.1	i	0.03	i	i	i	i	i
O=[N+]([O-])c1cccc(SSc2cccc([N+](=O)[O-])c2)c1	nt	nt	i	nt	nt	nt	nt	nt	nt
COc1ccc(CNC(=O)c2cc(S(=O)(=O)N3CCCCC3)ccc2N2CCOCC2)cc1OC	nt	nt	i	nt	nt	nt	nt	nt	nt
O=C(O)COc1ccccc1C(Nc1cccnc1)c1cc(Cl)c2cccnc2c1O (centres undefined)	i	-8.7	i	0.66	i	i	nt	nt	nt
CCN(CC)C(=O)c1cccc(NC(=O)CC23CC4CC(CC(C4)C2)C3)c1	i	-4.8	i	0.66	i	i	nt	nt	nt
Cc1ccc(CN2CCN(/N=C\C=C\c3ccccc3)CC2)cc1	i	-11.9	i	-0.89	i	i	i	i	i
O=C(c1cccs1)N1N=C(c2ccc(O)cc2)CC1c1ccccc1 (centres undefined)	i	-3.8	i	-0.01	i	i	nt	nt	nt
O=C1C2=C(Nc3ccccc3SC2c2ccco2)c2ccccc21 (centres undefined)	-18.5*	-9.0	i	0.04	i	13*	65.0%*	i	30.5%*
Cc1ccc2oc(=O)c3cc(C(=O)N4CCN(C(=O)c5ccco5)CC4)sc3c2c1	i	-9.6	nt	0.02	i	i	nt	nt	nt
O=C(Nc1nnc(-c2ccccc2)o1)c1cc(Cl)sc1Cl	i	4.2	i	0.57	i	i	nt	nt	nt
SMILES	KCNK9 block	hERG protect	KCNK3 inh	Kir21 inh	KCNQ1 pot	KCNQ1 inh	KCNK9 inh conf	Kir2-1 spec	KCNK9 uninduced
O=C(C1=C[C@H](c2ccc(Br)cc2)C[C@H](OCCCCO)O1)N1CCN(Cc2ccccc2)CC1	i	-6.1	i	-0.58	i	i	i	i	i
Fc1ccc(COc2ccccc2CNCc2ccncc2)cc1	i	-4.0	i	-2.02	i	i	nt	nt	nt
Cc1cc(=O)n2nc(N3CCC(C(=O)NCc4ccc(Cl)cc4)CC3)sc2n1	i	-12.1	i	-0.36	i	i	nt	nt	nt
CCOC(=O)CSc1nc2c(sc(=S)n2-c2ccc(OCC)cc2)c(=O)[nH]1	i	-7.5	i	0.3	i	i	nt	nt	nt
Clc1ccccc1OCCN1CCC(Cc2ccccc2)CC1	i	-12.4	i	-4.31	i	i	i	i	i
Cc1ccc(CNS(=O)(=O)c2ccc(CN3C(=O)c4cccnc4C3=O)s2)o1	i	-5.0	i	1.88	i	i	nt	nt	nt
C#CCn1c(S(=O)(=O)Cc2ccc(F)cc2)nc(-c2ccccc2)c1-c1ccccc1	-14.3*	-11.8	i	0.7	i	i	61.0%*	i	31.0%*
CC(=O)c1c(C)[nH]c(C(=O)Nc2ccc(C)cc2Br)c1C	i	-2.6	i	0.09	i	i	nt	nt	nt
CCOc1ccc(Cc2c(Cl)nc(SC)nc2OC)cc1	i	-12.6	i	1.82	i	i	i	i	25.5%*
CCOc1ccccc1NC(=O)COC(=O)c1cccc(-c2ccc(OC(C)=O)cc2)c1	-10.1*	-9.4	i	-2.19	i	i	i	i	32.0%*
COc1ccc(C2NC(=O)CCC2[N+](=O)[O-])cc1OC (centres undefined)	-14.9*	-9.0	i	-0.05	i	i	i	i	i
O=C(CC(c1ccccc1)c1cc(Br)ccc1O)NCc1ccco1 (centres undefined)	-10.9*	-17.1	-11.3*	-2.41	i	i	48.0%*	i	i
Cc1cc(C)cc(SCc2noc(C(=O)NCC3CC3)c2C(=O)NCC2CC2)c1	i	-6.0	nt	-0.88	i	i	i	i	i
O=C(COc1ccc(Cl)cc1)Nc1ccc2c(c1)C(=O)NC2=O	i	-4.9	i	0.89	i	i	nt	nt	nt
Cc1cc(C)cc(NC(=O)CN2CCCN(S(=O)(=O)c3ccc(Br)s3)CC2)c1	-16.2*	-18.8	-9.98*	-0.69	i	i	69.5%*	i	45.5%*

Screening results: PubChem, Johns Hopkins Ion Channel Center
